Compounds with a hit are over-represented: about 2% of the library has one in this group of screens.
PvdQ inh: blocks Pseudomonas aeruginosa PvdQ acylase activity. AID 488965. inhibition, % at 10 µM. actives 0.063% (n = 340,000). purified PvdQ acylase, fluorescence plate reader; in the data active = inhibition above about 30%, passing the limit was not always enough
IMP-1 inhibitor: blocks Pseudomonas aeruginosa IMP-1 metallo-beta-lactamase; inhibition, % at 5.6 µM; purified IMP-1, nitrocefin hydrolysis, epi-absorbance fluorescence; actives 0.45% (n = 290,000);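 active = inhibition above the mean plus 3 SD of all compounds in the same screening run, cut at about 4.5% in these data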
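Assay system: purified recombinant IMP-1 beta-lactamase. Input: IMP-1 0.2 nM before substrate addition. Buffer or medium: Zinc- and detergent-supplemented HEPES buffer, pH 7.1. Schedule: 25 °C, 15 min preincubation, 25 min reaction. Signal: Epi-absorbance fluorescence, 480 nm excitation, 530 nm emission. Evaluation: percent inhibition from optical density relative to buffer-blank wells.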
VIM-2 inh: blocks Pseudomonas aeruginosa VIM-2 metallo-beta-lactamase | actives 0.89% (n = 290,000) | inhibition, % at 5.6 µM | purified VIM-2, nitrocefin hydrolysis, epi-absorbance fluorescence;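 active = inhibition above the mean of all tested compounds plus 3 SD, cutoff set per screening run, cut at about 7.5% in these data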;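 note: red hydrolysis product quenches plate fluorescence so inhibitors raise well fluorescence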
HKDC1 inhibitor: blocks human hexokinase HKDC1 activity; actives 0.16% (n = 340,000); recombinant HKDC1, G6PDH/diaphorase resazurin coupled fluorescence; inhibition, % at 20 µM; Q2TB90;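 active = inhibition above about 35% when tested at 20 µM, limit read from the data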
Target sequence (Q2TB90 whole entry, looked up): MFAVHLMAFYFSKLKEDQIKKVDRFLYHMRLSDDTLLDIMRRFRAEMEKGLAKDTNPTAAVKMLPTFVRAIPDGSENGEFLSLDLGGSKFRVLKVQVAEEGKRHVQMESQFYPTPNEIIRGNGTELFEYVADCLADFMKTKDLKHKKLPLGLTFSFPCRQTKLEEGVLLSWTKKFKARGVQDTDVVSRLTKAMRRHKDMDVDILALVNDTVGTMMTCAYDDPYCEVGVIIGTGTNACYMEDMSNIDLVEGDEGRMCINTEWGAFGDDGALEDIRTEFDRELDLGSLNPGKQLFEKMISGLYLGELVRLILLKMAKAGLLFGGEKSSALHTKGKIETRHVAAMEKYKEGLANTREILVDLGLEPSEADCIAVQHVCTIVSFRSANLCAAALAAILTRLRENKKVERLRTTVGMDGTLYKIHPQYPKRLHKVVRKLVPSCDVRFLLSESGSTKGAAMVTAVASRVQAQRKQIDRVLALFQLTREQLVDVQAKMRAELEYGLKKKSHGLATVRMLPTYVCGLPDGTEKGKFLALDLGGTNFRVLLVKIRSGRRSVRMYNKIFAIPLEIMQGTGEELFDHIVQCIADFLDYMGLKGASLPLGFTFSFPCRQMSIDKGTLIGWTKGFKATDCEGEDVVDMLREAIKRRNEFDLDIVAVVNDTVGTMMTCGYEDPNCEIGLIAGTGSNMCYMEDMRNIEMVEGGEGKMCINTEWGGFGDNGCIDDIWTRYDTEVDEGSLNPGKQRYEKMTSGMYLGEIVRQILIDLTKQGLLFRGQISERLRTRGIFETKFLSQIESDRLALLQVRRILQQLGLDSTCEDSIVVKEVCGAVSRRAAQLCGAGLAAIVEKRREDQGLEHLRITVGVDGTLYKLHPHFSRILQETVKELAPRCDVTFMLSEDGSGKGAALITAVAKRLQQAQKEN
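Material: recombinant HKDC1 hexokinase; Amount: HKDC1 at 5 µg/mL; Medium: Tris pH 8.0 buffer with MgCl2, Tween-20, BSA, BME; Schedule: 90 min reaction incubation at room temperature, dark; Technique: coupled resazurin fluorescence, excitation 525 nm, emission 613 nm.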
ATG4B inh: inhibitors of human ATG4B cysteine protease. Q9Y4P1. ATG4B cleavage of LC3-PLA2, NBD-HPC fluorescence, 1 h. inhibition, % at 8.33 µM. actives 0.51% (n = 340,000); in the data active = inhibition above about 40%
MIN6 prolif: induces beta-cell replication in MIN6 cells; MIN6 cells proliferation, ATPlite luminescence, 48 h; cells starved in 0.2% serum; 100% = growth in 10% serum; proliferation, % at 10 µM; actives 0.29% (n = 330,000);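 active = compounds whose signal lies at least 3.5 SD above the mean of all wells on their plate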
PLA2 counter: counter-screen for ATG4B inhibitors: human phospholipase A2; shares compounds with ATG4B inh; purified PLA2, NBD-C6-HPC fluorescence, 45 min; inhibition, % at 8.33 µM; actives 66% (n = 1,600); in the data active = inhibition above about 50%
A number is an active result.

For CN1CCN(CC(=O)Nc2c(C#N)cnn2-c2ccccc2)CC1 the results were IMP-1 inhibitor inactive, VIM-2 inh inactive, HKDC1 inhibitor inactive, ATG4B inh inactive and MIN6 prolif inactive.
`Cc1ccc(/C(=N/Nc2nc3ccccc3s2)C2=C(O)c3ccccc3C2=O)cc1` gave PvdQ inh inactive, IMP-1 inhibitor inactive, VIM-2 inh inactive, HKDC1 inhibitor inactive, ATG4B inh 45, MIN6 prolif inactive and PLA2 counter 65.
O=C(CSCc1cccc(Cl)c1)Nc1ccccc1-c1ccccc1 was read as PvdQ inh inactive, IMP-1 inhibitor inactive, VIM-2 inh inactive, HKDC1 inhibitor inactive, ATG4B inh 47, MIN6 prolif inactive and PLA2 counter 51.
Screening S=C(NCc1ccccc1)NC1CCCc2ccccc21 (stereo not drawn) returned PvdQ inh inactive, IMP-1 inhibitor inactive, VIM-2 inh inactive, HKDC1 inhibitor inactive, ATG4B inh 78, MIN6 prolif inactive and PLA2 counter 78.
COc1ccc(NC(=O)CCNS(=O)(=O)c2ccc3c(c2)CCC(=O)N3)cc1 was read as PvdQ inh inactive, IMP-1 inhibitor inactive, VIM-2 inh inactive, HKDC1 inhibitor inactive, ATG4B inh inactive and MIN6 prolif inactive.
CC(=O)Nc1cccc(-c2nc3ccccc3[nH]2)c1 was read as PvdQ inh inactive, IMP-1 inhibitor inactive, VIM-2 inh inactive, HKDC1 inhibitor inactive, ATG4B inh inactive and MIN6 prolif inactive.
For C=CCN1C(c2cccc(C(F)(F)F)c2)=CS/C1=C(/C#N)c1nnc(N2CCOCC2)n1-c1ccccc1 the results were PvdQ inh inactive, IMP-1 inhibitor inactive, VIM-2 inh inactive, HKDC1 inhibitor inactive, ATG4B inh 50, MIN6 prolif inactive and PLA2 counter 55.
O=C(Nc1ccccc1N1CCCC1)c1cc(=O)[nH]c2ccccc12 was read as PvdQ inh inactive, HKDC1 inhibitor inactive, ATG4B inh inactive and MIN6 prolif inactive.
Screening CCC(C)c1ccccc1O (stereo not drawn) returned PvdQ inh inactive, HKDC1 inhibitor inactive, ATG4B inh inactive and MIN6 prolif inactive.
CCN(Cc1ccccc1)c1ccc(N=Nc2nn(C)c(C)c2[N+](=O)[O-])cc1 was read as PvdQ inh inactive, IMP-1 inhibitor inactive, VIM-2 inh inactive, HKDC1 inhibitor inactive, ATG4B inh 53, MIN6 prolif inactive and PLA2 counter inactive.
Screening COc1ccc(Cl)cc1C(=O)NC(=S)Nc1cc(-c2nc3ccccc3[nH]2)ccc1C returned PvdQ inh inactive, IMP-1 inhibitor inactive, VIM-2 inh inactive, HKDC1 inhibitor inactive, ATG4B inh 66, MIN6 prolif inactive and PLA2 counter 79.
Screening COCCn1c(SCC(=O)NC(=O)NC2CCCC2)nc2ccccc2c1=O returned PvdQ inh inactive, HKDC1 inhibitor inactive, ATG4B inh inactive and MIN6 prolif inactive.
`Cc1ccnc(SCC(=O)n2c3c(c4ccccc42)CC(C)CC3)n1` (stereo not drawn) gave PvdQ inh inactive, IMP-1 inhibitor inactive, VIM-2 inh inactive, HKDC1 inhibitor inactive, ATG4B inh inactive and MIN6 prolif inactive.
For O=C(c1ccc2c(=O)n(C3CCCC3)c(=S)[nH]c2c1)N1CCc2ccccc21 the results were PvdQ inh inactive, IMP-1 inhibitor inactive, VIM-2 inh inactive, HKDC1 inhibitor inactive, ATG4B inh 54, MIN6 prolif inactive and PLA2 counter 77.
Cc1ccccc1NC(=O)c1ccc(NS(=O)(=O)c2cc(C(C)(C)C)cc(C)c2C)cc1 was read as PvdQ inh inactive, IMP-1 inhibitor inactive, VIM-2 inh inactive, HKDC1 inhibitor inactive, ATG4B inh 47, MIN6 prolif inactive and PLA2 counter inactive.
O=C(COc1ccccc1F)N1N=C(c2cccs2)CC1c1ccco1 (stereo not drawn) was read as PvdQ inh inactive, HKDC1 inhibitor inactive, ATG4B inh inactive and MIN6 prolif inactive.
`Cc1cc(=O)oc2cc(OCC(=O)NC3CCN(Cc4ccccc4)CC3)ccc12` gave PvdQ inh inactive, IMP-1 inhibitor inactive, VIM-2 inh inactive, HKDC1 inhibitor inactive, ATG4B inh inactive and MIN6 prolif inactive.
For COc1c(O)cc2oc(-c3ccc(O)cc3)cc(=O)c2c1O the results were PvdQ inh inactive, HKDC1 inhibitor inactive, ATG4B inh inactive and MIN6 prolif inactive.
CC(=O)c1cc2c(C)c(C(=O)c3ccccc3)oc2cc1O was read as PvdQ inh inactive, IMP-1 inhibitor inactive, VIM-2 inh inactive, HKDC1 inhibitor inactive, ATG4B inh 40, MIN6 prolif inactive and PLA2 counter inactive.
O=C(O)C1CCCCC1C(=O)Nc1ccc(S(=O)(=O)N2CCCC2)cc1 (stereo not drawn) was read as PvdQ inh inactive, IMP-1 inhibitor inactive, VIM-2 inh inactive, HKDC1 inhibitor inactive, ATG4B inh inactive and MIN6 prolif inactive.
Screening Cc1cc(C(=O)Nc2sc3c(c2C#N)CCC(C(C)(C)C)C3)no1 (stereo not drawn) returned PvdQ inh inactive, IMP-1 inhibitor inactive, VIM-2 inh inactive, HKDC1 inhibitor inactive, ATG4B inh inactive and MIN6 prolif inactive.
`Cc1ccc(NC(=S)NNC(=O)c2cccc([N+](=O)[O-])c2)cc1Cl` gave PvdQ inh inactive, IMP-1 inhibitor inactive, VIM-2 inh inactive, HKDC1 inhibitor inactive, ATG4B inh 77, MIN6 prolif inactive and PLA2 counter 78.
CN1CCN(NC(=S)NC2CCCC2)CC1 was read as PvdQ inh inactive, IMP-1 inhibitor inactive, VIM-2 inh inactive, HKDC1 inhibitor inactive, ATG4B inh inactive and MIN6 prolif inactive.
CCCCC[C@@H]1C=C(C(=O)O)[C@H](c2ccc3c(c2)OCO3)N1S(=O)(=O)c1ccc(C)cc1 was read as PvdQ inh inactive, HKDC1 inhibitor inactive, ATG4B inh 50, MIN6 prolif inactive and PLA2 counter 57.
For COc1ccc(C(=O)OCC2CC(c3ccccc3)=NO2)cc1OC (stereo not drawn) the results were PvdQ inh inactive, IMP-1 inhibitor inactive, VIM-2 inh inactive, HKDC1 inhibitor inactive, ATG4B inh inactive and MIN6 prolif inactive.
COc1cccc(OC)c1C(=O)Nc1cccc(-c2nc3ccccc3[nH]2)c1 was read as PvdQ inh inactive, IMP-1 inhibitor inactive, VIM-2 inh inactive, HKDC1 inhibitor inactive, ATG4B inh 53, MIN6 prolif inactive and PLA2 counter 62.
For COCCCN1C(=O)C(=O)/C(=C(/O)c2ccc(S(=O)(=O)N3CCOCC3)cc2)C1c1cccc(Cl)c1 (stereo not drawn) the results were PvdQ inh inactive, IMP-1 inhibitor inactive, VIM-2 inh inactive, HKDC1 inhibitor inactive, ATG4B inh inactive and MIN6 prolif inactive.
For CCOC(=O)c1c(-c2ccccc2)csc1NC(=O)CCN1C(=O)c2ccccc2C1=O the results were PvdQ inh inactive, IMP-1 inhibitor inactive, VIM-2 inh inactive, HKDC1 inhibitor inactive, ATG4B inh inactive and MIN6 prolif inactive.
